Source: PubChem BioAssay
Hits are enriched below; roughly 3% of the tested compounds scored in any of these assays.
DNA FID counter: fluorescent intercalator displacement, NS3 helicase counter-screen | DNA fluorescent intercalator displacement, fluorescence | 290,000 compounds, 0.17% hits | inhibition, % at 7.9 µM; in the data active = inhibition above about 37%;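 note: higher means more ethidium bromide displaced from hairpin DNA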
SR-BI DiI inh: inhibitors of mouse SR-BI mediated HDL lipid uptake | Q61009 | ldlA[mSR-BI] CHO cells, DiI-HDL uptake fluorescence, 3 h | inhibition, % at 12.5 µM | 320,000 compounds, 0.96% hits | AID 488896;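 active = mean replicate inhibition of at least 70% and a set share of replicates each scoring 70 or more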
Kir21 inh: inhibitors of mouse Kir2.1 inward-rectifier potassium channel. HEK293-Kir2.1, FluxOR thallium flux fluorescence; hits give low values. B-score at 10 µM. 310,000 compounds, 0.85% hits. AID 1672;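 active = fluorescence ratio B-score at or below minus 3 SD of library scores, with starting-brightness B-score within 2 SD, cut at about -4.2 in these data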;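 note: channel flux triggered by added potassium and thallium sulfate stimulus; B-score of peak minus minimum fluorescence over baseline after thallium stimulus; more negative B-score means stronger Kir2.1 block with less thallium influx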
SR-BI DiI-HDL act: SR-BI HDL lipid transfer activation | CHO ldlA[mSR-BI] cells, DiI-HDL uptake fluorescence, 3 h; 100 = double the neutral-control signal | activation, % at 12.5 µM | 320,000 compounds, 0.096% hits;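 active = mean replicate activation of at least 60% and every replicate at or above 60%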
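Material – SR-BI-overexpressing, LDLR-lacking CHO cells · Medium – BSA-supplemented, HEPES-buffered Ham's F12, pH 7.4 · Doses – single concentration · Times – compound with DiI-HDL co-incubation, 3 h at 37 °C · Measured by – bottom-read fluorescence, 550/595 nm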
TMEM16A inh: inhibitors of mouse TMEM16A calcium-activated chloride channel; HEK293 TMEM16A/YFP iodide influx fluorescence, ionomycin; normalized B-score (activity score, 25-100; higher = stronger inhibition) at 10 µM; 310,000 compounds, 1.2% hits; AID 588511;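 active = ratio plate-corrected score three or more library SD toward inhibition, starting fluorescence score within five deviations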;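 note: score derived from kinetic fluorescence span divided by baseline fluorescence per well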
Target sequence (Q8BHY3 whole entry, looked up): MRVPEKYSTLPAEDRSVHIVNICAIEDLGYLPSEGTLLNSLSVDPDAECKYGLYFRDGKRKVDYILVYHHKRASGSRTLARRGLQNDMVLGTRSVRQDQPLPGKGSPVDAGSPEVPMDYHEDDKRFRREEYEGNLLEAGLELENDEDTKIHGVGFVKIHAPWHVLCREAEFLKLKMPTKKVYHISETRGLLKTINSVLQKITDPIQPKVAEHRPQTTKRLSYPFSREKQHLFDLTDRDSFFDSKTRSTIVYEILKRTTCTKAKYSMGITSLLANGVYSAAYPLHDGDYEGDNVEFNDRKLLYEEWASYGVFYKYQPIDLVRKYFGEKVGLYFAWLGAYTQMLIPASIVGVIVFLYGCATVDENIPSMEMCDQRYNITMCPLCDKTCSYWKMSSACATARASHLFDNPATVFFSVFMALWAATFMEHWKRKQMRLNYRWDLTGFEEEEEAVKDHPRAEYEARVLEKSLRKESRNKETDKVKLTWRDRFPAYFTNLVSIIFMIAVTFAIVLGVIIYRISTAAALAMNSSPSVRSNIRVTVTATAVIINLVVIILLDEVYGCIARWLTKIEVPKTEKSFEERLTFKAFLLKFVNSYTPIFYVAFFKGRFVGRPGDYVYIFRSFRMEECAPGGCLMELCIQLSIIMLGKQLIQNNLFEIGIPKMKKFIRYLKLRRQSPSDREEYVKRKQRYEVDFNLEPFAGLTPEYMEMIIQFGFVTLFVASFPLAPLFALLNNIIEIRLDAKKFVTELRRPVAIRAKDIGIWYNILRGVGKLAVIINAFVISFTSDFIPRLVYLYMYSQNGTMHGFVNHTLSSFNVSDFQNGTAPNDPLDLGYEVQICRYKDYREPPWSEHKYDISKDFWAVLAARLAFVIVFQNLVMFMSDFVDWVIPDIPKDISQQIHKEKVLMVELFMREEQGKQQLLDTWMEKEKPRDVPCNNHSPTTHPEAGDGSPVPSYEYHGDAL
TMEM16A act: activators or potentiators of mouse TMEM16A chloride channel; Q8BHY3; HEK293 TMEM16A/YFP-H148Q/I152L, iodide quench fluorescence; hits give low values; B-score at 10 µM; 340,000 compounds, 0.3% hits; AID 623877;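 active = fluorescence-ratio B-score plate-corrected deviation score at least 3 library SD below zero, with starting fluorescence score within 5 deviations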;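 note: channel opened by trigger with iodide after compound preincubation; score built on the fluorescence ratio of max minus min over baseline; more negative score means more quench and so TMEM16A activation or potentiation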
Hits are given with their value.

O=C(COC(=O)c1cc([N+](=O)[O-])ccc1N1CCOCC1)Nc1cc(F)ccc1F was read as SR-BI DiI inh 85.0, Kir21 inh inactive, SR-BI DiI-HDL act inactive, TMEM16A inh inactive and TMEM16A act inactive.
For O=[N+]([O-])c1ccc(O)c(CSc2nnnn2-c2ccccc2)c1 the results were DNA FID counter inactive, SR-BI DiI inh inactive, Kir21 inh inactive, SR-BI DiI-HDL act inactive, TMEM16A inh 100 and TMEM16A act inactive.
Cc1ccc(C(=O)N/C(=C\c2ccco2)C(=O)N2CCOCC2)cc1C was read as DNA FID counter inactive, SR-BI DiI inh inactive, Kir21 inh inactive, SR-BI DiI-HDL act inactive, TMEM16A inh inactive and TMEM16A act inactive.
`CCOc1ccc(NC(=O)CN(C)C(=O)C2CC(=O)N(c3cccc(SC)c3)C2)cc1OCC` (configuration not stated) gave SR-BI DiI inh 72.1, SR-BI DiI-HDL act inactive and TMEM16A act inactive.
Screening CCOC(=O)c1c(C)[nH]c(C(=O)OCC(=O)N(CC(C)C)C2CCS(=O)(=O)C2)c1C (configuration not stated) returned SR-BI DiI inh inactive, SR-BI DiI-HDL act inactive and TMEM16A act inactive.
O=S(=O)(c1ccc2ccccc2c1)N1CCN=C1SCc1cccnc1 was read as DNA FID counter inactive, SR-BI DiI inh inactive, Kir21 inh -5.02, SR-BI DiI-HDL act inactive, TMEM16A inh inactive and TMEM16A act inactive.
`CC(=O)c1c(C(C)=O)c(C)n(-c2nc(-c3ccc(C)c(C)c3)c(C)s2)c1C` gave DNA FID counter inactive, SR-BI DiI inh 76.4, Kir21 inh inactive, SR-BI DiI-HDL act inactive, TMEM16A inh inactive and TMEM16A act inactive.
For CCOc1ccc(C(C)=O)cc1COC(=O)CNC(=O)C12CC3CC(CC(C3)C1)C2 the results were SR-BI DiI inh inactive, SR-BI DiI-HDL act inactive and TMEM16A act inactive.
C/C(=N\NC(=O)c1ccc(CSc2cccc3cccnc23)cc1)C1CCCCC1 was read as DNA FID counter inactive, SR-BI DiI inh inactive, Kir21 inh inactive, SR-BI DiI-HDL act inactive, TMEM16A inh inactive and TMEM16A act inactive.
Screening CN(Cc1c(F)cccc1Cl)C(=O)CNC(=O)c1cccs1 returned DNA FID counter inactive, SR-BI DiI inh inactive, Kir21 inh inactive, SR-BI DiI-HDL act inactive, TMEM16A inh inactive and TMEM16A act inactive.
`O=C(COc1ccc(S(=O)(=O)NC2CCCCC2)cc1Cl)NCC1CCCO1` (configuration not stated) gave DNA FID counter inactive, SR-BI DiI inh inactive, Kir21 inh inactive, SR-BI DiI-HDL act inactive, TMEM16A inh inactive and TMEM16A act inactive.
Screening C(=C\c1ccccc1)/CSc1nnc(-c2ccccc2)n1Cc1ccco1 returned DNA FID counter inactive, SR-BI DiI inh inactive, Kir21 inh -5.43, SR-BI DiI-HDL act inactive, TMEM16A inh inactive and TMEM16A act inactive.
Screening CCCCCCCNC(=O)C1(CC2CC(c3cccc(Br)c3)=NO2)CCNCC1 (configuration not stated) returned DNA FID counter inactive, SR-BI DiI inh inactive, Kir21 inh -11, SR-BI DiI-HDL act inactive, TMEM16A inh inactive and TMEM16A act inactive.
`O=C(CN1CCN(c2ccccc2O)CC1)Nc1cc(S(=O)(=O)N2CCCC2)ccc1Cl` gave SR-BI DiI inh inactive, SR-BI DiI-HDL act inactive and TMEM16A act inactive.
`C=CCn1cc(CN2CCC(C(=O)Nc3cccc(-c4cccc(Cl)c4)c3)CC2)c(C)n1` gave DNA FID counter 41, SR-BI DiI inh inactive, Kir21 inh inactive, SR-BI DiI-HDL act inactive, TMEM16A inh inactive and TMEM16A act inactive.
For COc1ccc(OC)c(NS(=O)(=O)c2ccc(Cl)nc2)c1 the results were DNA FID counter inactive, SR-BI DiI inh inactive, Kir21 inh inactive, SR-BI DiI-HDL act inactive, TMEM16A inh inactive and TMEM16A act inactive.
`COc1ccc(Cl)cc1NC(=O)Cn1nnc(C(=O)NCCc2ccc(OC)c(OC)c2)c1N` gave DNA FID counter inactive, SR-BI DiI inh inactive, Kir21 inh inactive, SR-BI DiI-HDL act inactive, TMEM16A inh inactive and TMEM16A act inactive.
`O=C(COC(=O)c1cc([N+](=O)[O-])ccc1N1CCOCC1)Nc1ncc(Cl)cc1Cl` gave DNA FID counter inactive, SR-BI DiI inh 85.6, Kir21 inh inactive, TMEM16A inh inactive and TMEM16A act inactive.
For O=C(Nc1ccccc1Cl)NC1(C(=O)NCc2cccnc2)CCCCC1 the results were DNA FID counter inactive, Kir21 inh inactive, TMEM16A inh inactive and TMEM16A act inactive.
O=S(=O)(NCCCc1ccccc1)c1ccc(Cl)cc1 was read as DNA FID counter inactive, SR-BI DiI inh inactive, Kir21 inh -4.8, SR-BI DiI-HDL act inactive, TMEM16A inh inactive and TMEM16A act inactive.
`COc1ccc(NC(=O)CS(=O)CC(=O)NC2CCCc3ccccc32)cc1` (configuration not stated) gave DNA FID counter inactive, SR-BI DiI inh inactive, Kir21 inh inactive, SR-BI DiI-HDL act inactive, TMEM16A inh inactive and TMEM16A act inactive.
Screening CC(=O)Nc1ccc(N2CCc3c(C)c(C#N)c4nc5ccccc5n4c32)cc1 returned DNA FID counter inactive, Kir21 inh inactive and TMEM16A inh inactive.
For C=CCN1C(=O)C(CC(=O)Nc2ccc(OC)cc2)N(Cc2ccco2)C1=S (configuration not stated) the results were DNA FID counter inactive, SR-BI DiI inh inactive, Kir21 inh inactive, SR-BI DiI-HDL act inactive, TMEM16A inh inactive and TMEM16A act -6.8.
C(#Cc1ccccc1)C[N+]1(CC#Cc2ccccc2)CCCCC1 was read as DNA FID counter inactive, SR-BI DiI inh inactive, Kir21 inh inactive, SR-BI DiI-HDL act inactive, TMEM16A inh inactive and TMEM16A act inactive.
O=C(CCCOc1cccc(Br)c1)NCCOc1ccccc1 was read as DNA FID counter inactive, SR-BI DiI inh inactive, Kir21 inh inactive, SR-BI DiI-HDL act inactive, TMEM16A inh inactive and TMEM16A act inactive.
Screening CC(C)(C)C(=O)Nc1ccc(C(=O)N/N=C/c2ccccc2OC(=O)c2ccccc2)cc1 returned DNA FID counter inactive, SR-BI DiI inh 122, Kir21 inh inactive, SR-BI DiI-HDL act inactive, TMEM16A inh inactive and TMEM16A act inactive.
COc1ccccc1N1CCN(C(=O)CNS(=O)(=O)c2ccc(Br)s2)CC1 was read as DNA FID counter inactive, SR-BI DiI inh inactive, Kir21 inh inactive, SR-BI DiI-HDL act inactive, TMEM16A inh inactive and TMEM16A act inactive.
CNC(=O)c1cccc(NC(=O)c2cc(-c3ccccc3)nc3c2cnn3C(C)C)c1 was read as SR-BI DiI inh 82.2, SR-BI DiI-HDL act inactive and TMEM16A act inactive.
Cn1c(N)c(C(=O)CSc2nnc(C3CC3)n2Cc2ccccc2)c(=O)n(C)c1=O was read as SR-BI DiI inh inactive, SR-BI DiI-HDL act inactive and TMEM16A act inactive.
Screening CCCCNCc1cc(Br)c(OCc2cccs2)c(OC)c1 returned DNA FID counter inactive, SR-BI DiI inh inactive, Kir21 inh -11.5, SR-BI DiI-HDL act inactive, TMEM16A inh inactive and TMEM16A act inactive.
For CN=C(Cc1ccccc1)C1=C(O)CC(C)(C)CC1=O the results were DNA FID counter inactive, SR-BI DiI inh inactive, Kir21 inh inactive, SR-BI DiI-HDL act inactive, TMEM16A inh inactive and TMEM16A act inactive.
